# In ChEMBL document CHEMBL3526002, “Tissue distribution and identification of radioactivity components at elimination phase after oral administration of [¹⁴C]CS-1036, an α-amylase inhibitor, to rats” (Drug Metab Dispos, 2013):
# Experiments:
# Assay type in all cases: ADME, organism-based
# Design in all cases: dose 5 mg/kg, dosed compound name [14C]CS-1036, route oral
# Details in all cases: in vivo
# [1] = Drug uptake in albino F344/DuCrlCrlj rat bone marrow assessed as ng equivalent of CS-1036 at 5 mg/kg, po after 1 hr by liquid scintillation counting
# [2] = system: Pancreas; test: Drug uptake in albino F344/DuCrlCrlj rat pancreas assessed as ng equivalent of CS-1036 at 5 mg/kg, po after 8 hrs by liquid scintillation counting
# [3] = system: Adrenal gland; test: Drug uptake in albino F344/DuCrlCrlj rat adrenal gland assessed as ng equivalent of CS-1036 at 5 mg/kg, po after 4 hrs by liquid scintillation counting
# [4] = Drug uptake in albino F344/DuCrlCrlj rat epididymis assessed as ng equivalent of CS-1036 at 5 mg/kg, po after 72 hrs by liquid scintillation counting
# [5] = Drug uptake in albino F344/DuCrlCrlj rat epididymis assessed as ng equivalent of CS-1036 at 5 mg/kg, po after 168 hrs by liquid scintillation counting
# [6] = Drug uptake in albino F344/DuCrlCrlj rat eyeball at 5 mg/kg, po after 168 hrs by liquid scintillation counting
# [7] = system: Thymus; test: Drug uptake in albino F344/DuCrlCrlj rat thymus assessed as ng equivalent of CS-1036 at 5 mg/kg, po after 168 hrs by liquid scintillation counting
# [8] = system: Kidney; test: Drug uptake in albino F344/DuCrlCrlj rat kidney at 5 mg/kg, po after 1 hr by liquid scintillation counting
# [9] = system: Spleen; test: Drug uptake in albino F344/DuCrlCrlj rat spleen assessed as ng equivalent of CS-1036 at 5 mg/kg, po after 8 hrs by liquid scintillation counting
# [10] = system: Stomach; test: Drug uptake in albino F344/DuCrlCrlj rat stomach at 5 mg/kg, po after 336 hrs by liquid scintillation counting
# [11] = Drug uptake in albino F344/DuCrlCrlj rat urinary bladder assessed as ng equivalent of CS-1036 at 5 mg/kg, po after 1 hr by liquid scintillation counting
# [12] = system: Cerebrum; test: Drug uptake in albino F344/DuCrlCrlj rat cerebrum at 5 mg/kg, po after 4 hrs by liquid scintillation counting
# In short: (§1)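 Single oral [14C]CS-1036 at 5 mg/kg was given to male rats (159–167 g; n = 3). Cerebrum was collected after aortic bleeding at 1, 4, 8, 24, 72, 168 or 336 h, weighed, and homogenized in 2 volumes of saline. A 0.5 ml aliquot was solubilized in Soluene-350 and counted by LSC with external-standard correction. Results are in ng equivalent/g tissue from specific activity and sample weight.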
# [13] = system: Small intestine; test: Drug uptake in albino F344/DuCrlCrlj rat small intestine assessed as ng equivalent of CS-1036 at 5 mg/kg, po after 168 hrs by liquid scintillation counting
# [14] = system: Aorta; test: Drug uptake in albino F344/DuCrlCrlj rat aorta at 5 mg/kg, po after 1 hr by liquid scintillation counting
# [15] = system: Kidney; test: Drug uptake in albino F344/DuCrlCrlj rat kidney assessed as ng equivalent of CS-1036 at 5 mg/kg, po after 168 hrs by liquid scintillation counting
# [16] = Drug uptake in albino F344/DuCrlCrlj rat thyroid gland at 5 mg/kg, po after 72 hrs by liquid scintillation counting
# [17] = system: Zone of skin; test: Drug uptake in albino F344/DuCrlCrlj rat skin at 5 mg/kg, po after 1 hr by liquid scintillation counting
# [18] = system: Blood; test: Drug uptake in albino F344/DuCrlCrlj rat blood at 5 mg/kg, po after 72 hrs by liquid scintillation counting
# In short: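 Male rats (159–167 g; n = 3) received a single oral dose of [14C]CS-1036 at 5 mg/kg. Blood was drawn from the abdominal aorta at 1, 4, 8, 24, 72, 168 and 336 h. Radioactivity was counted by LSC with external-standard efficiency correction. Results are expressed as ng equivalent/ml from the specific activity and sample volume; mean + S.D.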
# [19] = Drug uptake in albino F344/DuCrlCrlj rat testis at 5 mg/kg, po after 72 hrs by liquid scintillation counting
# [20] = system: Liver; test: Drug uptake in albino F344/DuCrlCrlj rat liver at 5 mg/kg, po after 336 hrs by liquid scintillation counting
# [21] = system: Adrenal gland; test: Drug uptake in albino F344/DuCrlCrlj rat adrenal gland at 5 mg/kg, po after 8 hrs by liquid scintillation counting
# [22] = system: Cerebrum; test: Drug uptake in albino F344/DuCrlCrlj rat cerebrum at 5 mg/kg, po after 24 hrs by liquid scintillation counting; in short: as §1
# [23] = Drug uptake in albino F344/DuCrlCrlj rat mandibular gland at 5 mg/kg, po after 1 hr by liquid scintillation counting
# [24] = Drug uptake in albino F344/DuCrlCrlj rat epididymis assessed as ng equivalent of CS-1036 at 5 mg/kg, po after 1 hr by liquid scintillation counting
# [25] = system: Small intestine; test: Drug uptake in albino F344/DuCrlCrlj rat small intestine assessed as ng equivalent of CS-1036 at 5 mg/kg, po after 1 hr by liquid scintillation counting
# [26] = system: Aorta; test: Drug uptake in albino F344/DuCrlCrlj rat aorta assessed as ng equivalent of CS-1036 at 5 mg/kg, po after 24 hrs by liquid scintillation counting
# [27] = system: Harderian gland; test: Drug uptake in albino F344/DuCrlCrlj rat harderian gland assessed as ng equivalent of CS-1036 at 5 mg/kg, po after 8 hrs by liquid scintillation counting
# [28] = system: Zone of skin; test: Drug uptake in albino F344/DuCrlCrlj rat skin assessed as ng equivalent of CS-1036 at 5 mg/kg, po after 168 hrs by liquid scintillation counting
# [29] = system: Liver; test: Drug uptake in albino F344/DuCrlCrlj rat liver assessed as ng equivalent of CS-1036 at 5 mg/kg, po after 24 hrs by liquid scintillation counting
# [30] = system: Liver; test: Drug uptake in albino F344/DuCrlCrlj rat liver assessed as ng equivalent of CS-1036 at 5 mg/kg, po after 168 hrs by liquid scintillation counting
# [31] = system: Liver; test: Drug uptake in albino F344/DuCrlCrlj rat liver at 5 mg/kg, po after 4 hrs by liquid scintillation counting
# [32] = system: Plasma; test: Drug uptake in albino F344/DuCrlCrlj rat plasma assessed as ng equivalent of CS-1036 at 5 mg/kg, po after 168 hrs by liquid scintillation counting
# [33] = system: Zone of skin; test: Drug uptake in albino F344/DuCrlCrlj rat skin assessed as ng equivalent of CS-1036 at 5 mg/kg, po after 1 hr by liquid scintillation counting
# [34] = system: Harderian gland; test: Drug uptake in albino F344/DuCrlCrlj rat harderian gland at 5 mg/kg, po after 24 hrs by liquid scintillation counting
# [35] = system: Kidney; test: Drug uptake in albino F344/DuCrlCrlj rat kidney at 5 mg/kg, po after 8 hrs by liquid scintillation counting
smiles,measurement,setting,value
C[C@H]1O[C@@H](O[C@H]2[C@H](O)[C@@H](O)[C@@H](O[14C@H]3[14C@H](O)[14CH2]N[14C@@H]3[14CH2]O)O[C@@H]2CO)[C@H](O)[C@@H](O)[C@@H]1O,Radiolabel recovery,[1],4.6 ngequiv/g
same,Radiolabel recovery,[2],71 ngequiv/g
same,Radiolabel recovery,[3],8.6 ngequiv/g
same,Radiolabel recovery,[4],8.3 ngequiv/g
same,Radiolabel recovery,[5],8.2 ngequiv/g
same,Radiolabel recovery,[6],4.54 ngequiv/g
same,Radiolabel recovery,[7],5.4 ngequiv/g
same,Radiolabel recovery,[8],520 ngequiv/g
same,Radiolabel recovery,[9],84.1 ngequiv/g
same,Radiolabel recovery,[10],11.9 ngequiv/g
same,Radiolabel recovery,[11],520 ngequiv/g
same,Radiolabel recovery,[12],12.2 ngequiv/g
same,Radiolabel recovery,[13],5.5 ngequiv/g
same,Radiolabel recovery,[14],50.6 ngequiv/g
same,Radiolabel recovery,[15],5.4 ngequiv/g
same,Radiolabel recovery,[16],99.1 ngequiv/g
same,Radiolabel recovery,[17],38.3 ngequiv/g
same,Radiolabel recovery,[18],16.1 ngequiv/ml
same,Radiolabel recovery,[19],24.9 ngequiv/g
same,Radiolabel recovery,[20],7.76 ngequiv/g
same,Radiolabel recovery,[21],66.1 ngequiv/g
same,Radiolabel recovery,[22],19.3 ngequiv/g
same,Radiolabel recovery,[23],43.4 ngequiv/g
same,Radiolabel recovery,[24],2.8 ngequiv/g
same,Radiolabel recovery,[25],86500 ngequiv/g
same,Radiolabel recovery,[26],8.4 ngequiv/g
same,Radiolabel recovery,[27],24.5 ngequiv/g
same,Radiolabel recovery,[28],23.9 ngequiv/g
same,Radiolabel recovery,[29],37 ngequiv/g
same,Radiolabel recovery,[30],9.1 ngequiv/g
same,Radiolabel recovery,[31],276 ngequiv/g
same,Radiolabel recovery,[32],1.65 ngequiv/ml
same,Radiolabel recovery,[33],2.2 ngequiv/g
same,Radiolabel recovery,[34],290 ngequiv/g
same,Radiolabel recovery,[35],1320 ngequiv/g
